Here are results for 1 compound from article PMC11244656 (International journal of pharmaceutics, 2021).

In data set [1] the test system is artificial CM-like emulsion (Intralipid). The experiment in a line: CM association assay with artificial CM-like emulsion. The following applies: 1.75 μM, TG 1 mg/mL, 37°C, 1 hour, n = 22. It is filed as in vitro ADME. Summed up: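 Intralipid 20% was diluted in PBS to 1 mg/mL triglyceride. A 2 mL volume was spiked from a 1 mg/mL propylene glycol–ethanol (99:1) stock to give 1.75 μM final. It was stirred at 170 rpm, 37°C, for 1 h. The emulsion was then re-isolated by density gradient ultracentrifugation and drug content measured by HPLC-UV.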

The next data set concerns human plasma-derived CM. The experiment in a line: CM association assay with human plasma-derived CM. The data set is classed as in vitro ADME. To be noted: 1.75 μM, TG 1 mg/mL, 37°C, 1 hour, n = 9. The procedure, abridged:
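Chylomicrons came from volunteers on no medicines in the prior week, 3–4 h after a high-fat meal. Blood in K2-EDTA was centrifuged (1,160 g, 15°C, 10 min), then the plasma was ultracentrifuged (268,350 g, 15°C, 35 min). The top CM layer was diluted in PBS to 1 mg/mL TG (enzymatic kit) and held at 4°C ≤24 h. It was spiked to 1.75 μM final, stirred 1 h at 37°C and re-isolated.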

Data set [2] can be described thus: Pharmacokinetic study in rats. It is filed as in vivo. To be noted: male, Sprague Dawley, rat, plasma. The procedure, abridged:
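Male Sprague Dawley rats (275–300 g) had jugular vein cannulas placed under isoflurane, recovered 2 nights and were fasted up to 16 h. IV bolus was given in propylene glycol–water–ethanol (70:20:10). Oral gavage used the same vehicle or sesame oil. Plasma was sampled to 24 h and assayed by HPLC-UV (263 nm, internal standard, 5–15000 ng/mL). Non-compartmental analysis; n = 5 IV, 3 or 6 oral.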

The nature of data set [3]: Biodistribution study to mesenteric lymph and MLNs in rats. The data set is classed as in vivo. To be noted: rat, oral 5 mg/kg; for levels in MLNs compared to plasma: tmax-1h and tmax.
For data set [4] the following is noted: rats, lipid-free formulation; cited from earlier work.

On to `CCC[C@@]1(CCc2ccccc2)CC(O)=C([C@H](CC)c2cccc(NS(=O)(=O)c3ccc(C(F)(F)F)cn3)c2)C(=O)O1` [TPV, tipranavir], for which the “association with artificial CM-like emulsion (Intralipid)” value in data set [1] stood at 31.6%. Also, the “association with natural human plasma-derived CM” value with human plasma-derived CM turned out to be 66.7%. In data set [2] (iv, 1 mg/kg), this compound had a C0 of 17600 ng/mL, a Vd of 0.903 ± 0.204 L/kg and a clearance of 4.55 mL/min/kg. Moreover, the Tmax in data set [2] (po, 5 mg/kg) was 3 h. For the same compound, the “concentration in mesenteric lymph fluid compared to plasma” value in data set [3] (LCT-based formulation, tmax-1h (2 h) and tmax (3 h)) is “three-fold higher”. Besides, the “levels in MLNs compared to plasma” value in data set [3] (LCT-based formulation) was “comparable”. In data set [3] (lipid-free formulation), the “levels in MLNs compared to plasma” value is “comparable”. Moreover, in data set [4], the oral bioavailability is on record as 30%.
